The campaign covered roughly 360,000 compounds. About 220 (0.061%) were called active.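 The calls were made as follows: active = GFP/RFP ratio change of at least 30% with cell ATP level not reduced by more than half and red fluorescence within 50% of control; inactive = the rest, inconclusive results apart.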 For the sample, actives were picked, then their nearest neighbours and some compounds at random.
target: Matrix metalloproteinase-14 (Homo sapiens) (UniProt P50281); test: MT1-MMP activation inhibitors, cellular reporter – HT1080 RFP-PRO-GFP cells, GFP/RFP fluorescence, primary screen (AID 651647); settings: overnight, at 20 µM, active compounds read high, percent of plate control window, DMSO zero
In short: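 Compound: 20 µM single dose, 1% DMSO / System: HT1080 RFP-PRO-GFP cells / Controls: DMSO and RFP-L50D-GFP cell wells / Read-out basis: GFP/RFP fluorescence ratio / Schedule: overnight compound exposure at 37 °C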

GFP/RFP ratio change, inactive:
O=C(CSc1ccc(C(F)(F)F)cc1[N+](=O)[O-])NCCOc1ccccc1 -0.0162%
CC12CCC(C(=O)N(NC(=O)c3ccccc3O)C1=O)C2(C)C (configuration not stated) 2.09%
CCC1=C(OC(=O)N(CC)CC)N2C(=O)OC(=NCC3CC3)[C@]2(C)[C@H]2C1=CC[C@H]1C(=O)N(CC(=O)OC)C(=O)[C@H]12 -1.64%
CCC(=O)N1CCCC1(C)C(=O)Nc1ccc2c(c1)CCN2C(C)=O (configuration not stated) -0.545%
CCOc1ccc(NC(=O)CN(C)C(=O)CSc2ccccc2)cc1OCC -8.63%
COc1c(O)cccc1-c1nnn(CCC(=O)OCC(=O)c2ccccc2)n1 4.76%
O=C(CCc1ccccc1F)N1CCN(c2ccccc2)CC1 -1.03%
CN(C)S(=O)(=O)c1cccc(NC(=O)COc2ccc3ccccc3c2)c1 3.9%
CCCC1NC(=S)NC(C)=C1C(C)=O (configuration not stated) 5.05%
COc1ccc(NC2CCCN(C(=O)c3ccccc3-c3ncc[nH]3)C2)cc1 (configuration not stated) 3.89%
CCOC(=O)c1cnc2c(c(C)nn2CC)c1Cl 2.11%
Cc1ccc(C(=O)Nc2nnc(C3=COCCO3)o2)cc1C -0.926%
O=C(COc1ncnc2c(Cl)cc(Cl)cc12)N1CCN(S(=O)(=O)c2ccccc2)CC1 -1.19%
CCN(CC)C(=O)N1CCN(C(=O)c2ccc(C)cn2)CC1 4.93%
O=C(Nc1ccc(N2CCOCC2)nc1)c1c(F)cccc1F -1.38%
N#C[C@]1(S(=O)(=O)c2ccccc2)C[C@@H]2ON=C(c3cccc(Br)c3)[C@@H]2C1 2.88%
O=C(Cn1c(-c2cscn2)nc2ccccc21)Nc1ccc(Cl)cc1 0.072%
O=C(COC(=O)C1CCN(S(=O)(=O)c2ccc3c(c2)OCCO3)CC1)Nc1ccccc1OC(F)F -1.25%
C/C(=C\c1ccco1)CN1CCC(N2CCC(C(=O)N3CCOCC3)CC2)CC1 0.944%
CC1CCCCC12NC(=O)N(CC(=O)OCc1c(F)cccc1Cl)C2=O (configuration not stated) -0.886%
CCN(CC(=O)Nc1ccc(NC(C)=O)cc1)C(=O)C1CC(=O)N(c2ccc3c(c2)OCCO3)C1 (configuration not stated) 1.76%
CCc1nonc1NC(=O)c1oc2ccc(Cl)cc2c1C 3.45%
COC(=O)C1C(=O)CC(C)(O)C(C(=O)OC)C1c1ccc2c(c1)OCO2 (configuration not stated) 19%
CCCc1nc(-c2ccccc2O)n(-c2ccccc2)n1 1.17%
CCc1ccc(-c2cc3c(=O)n(CC(=O)NCCCN4CCN(Cc5ccccc5)CC4)nc(C)n3n2)cc1 -3.13%
O=C(c1cc2c(s1)CCC2)N1CCN(c2ccccc2)CC1 -1.39%
CS(=O)(=O)c1ccc2nnn(OCC(=O)Nc3cccc(C#N)c3)c2c1 0.844%
COc1ccc(C(=O)COC(=O)c2c(C)noc2C)cc1Cl 0.327%
COc1ccc(CCN2CC(C(=O)NCCN3CCNC3=O)CCC2=O)cc1 (configuration not stated) 0.0278%
O=S1(=O)CC(N2CCN(CCO)CC2)CN1C1CCCC1 (configuration not stated) -0.753%
Cc1ccc(NC(=O)COc2coc(CN3CCc4ccccc4C3)cc2=O)cc1Cl -6.33%
C=CCn1nc(C(=O)OCC)cc1-c1sc(NC(=O)c2ccccc2)nc1C -9.54%
CN(CC(=O)Nc1ccccc1F)CC(=O)Nc1ccccc1Br 7.11%
O=C(Cc1ccccn1)c1ccc(O)cc1O -2.78%
CCN(CC)C(=O)Oc1ccc(Br)cc1C(=O)Nc1ccc(F)c(Cl)c1 -4.63%
O=C1Nc2ccccc2NC(c2ccc3c(c2)OCO3)=C1N(Cc1ccc(F)cc1)C(=O)c1ccco1 1.27%
CNC(=O)c1[nH]cnc1C(=O)N[C@@H](CC(C)C)C(=O)OCc1ccccc1 3.79%
COC(=O)c1cnc(Nc2cc(C)ccc2OC)c2ccccc12 -1.73%
COC(=O)CN1C(=O)[C@H]2[C@@H](/C=C/c3ccccc3)N3C(=O)CN(Cc4ccccc4)C(=O)[C@@]3(Cc3ccccc3)[C@H]2C1=O 2.05%
CN(C)c1ccc(NC(=O)CN2C3CCCC2CC(NC(=O)c2ccccc2)C3)cc1 (configuration not stated) 6.85%
COc1ccc(C(C)C)cc1-c1ccc2nncn2c1 3.27%
COCCCNC(=O)/C(C#N)=C/c1c(N2CCCCCC2)nc2ccccn2c1=O -0.526%
CCc1ccc(C2N3CC4([N+](=O)[O-])CN2CC([N+](=O)[O-])(C3)C4(C)C)cc1 (configuration not stated) -2.43%
CCN(c1ccccc1)S(=O)(=O)c1ccc2[nH]c(=O)[nH]c2c1 -1.12%
NS(=O)(=O)c1ccc(N2C(=O)C3C4CC(C(Br)C4Br)C3C2=O)cc1 (configuration not stated) -0.391%
CCOC(=O)C1C(C)C(C(C)(C)C)N(S(=O)(=O)c2ccc(C)cc2)C1c1ccccc1 (configuration not stated) -10.4%
CC(C)(C)n1nnc(CCc2nnn(C(C)(C)C)n2)n1 2.72%
N#CCSc1nc2ccc(N3CCOCC3)cc2c(=O)n1CCc1ccccc1 9.47%
COc1ccccc1C1CCN(C(=S)Nc2ccc(Br)cc2)CC1 -1.18%
O=C1CCN(Cc2ccccc2)CCN1[C@H](CSc1ccccc1)c1ccccc1 -2.64%
COc1ccc(CC(NC(C)=O)C(=O)N2CCN(C(=O)Nc3cccc(Cl)c3)CC2)cc1OC (configuration not stated) -3.43%
CC1(C)CN(Cc2cccnc2)C(=O)[C@H]1CC(=O)Nc1ccc(Br)cc1 -0.506%
CCOC(=O)c1c(NC(=O)CCCN2CCOCC2)sc2c1CC(C)(C)OC2 -2.69%
COc1ccccc1NC1=NC(c2ccc(Cl)cc2)N=C(N)N1 (configuration not stated) -2.9%
O=C(Nc1ccccc1F)C1C2C=CC3(O2)C1C(=O)N(c1cccnc1)C3C(=O)NC1CCCCC1 (configuration not stated) 1.65%
C[C@@H]1CN([C@@H](C)CO)C(=O)c2cc(Br)cnc2O[C@@H]1CN(C)C(=O)C1CCCCC1 5.19%
CC(Sc1nncs1)C(=O)NCc1ccc2c(c1)OCO2 (configuration not stated) 2.24%
CN(C(=O)CSc1cccc[n+]1[O-])C1CCCCC1 9.34%
CN1c2ccc([N+](=O)[O-])cc2C(C)(C)C12C=Cc1cc(C(=O)O)ccc1O2 (configuration not stated) 0.611%
CN(CC(=O)NC(=O)Nc1ccccc1F)Cc1ccccc1 1.45%
CCc1cc(-c2nnn(CCC3COCCO3)c2CC)ccc1-c1cn(Cc2ccc3ccccc3c2)nn1 (configuration not stated) 2.05%
CCOc1ccc(CCNC(=O)COC(=O)C2CCN(S(=O)(=O)c3ccccc3)CC2)cc1OCC 2.91%
Cc1ccc(C(=O)OCC(=O)Nc2ccc(Cl)cn2)cc1S(=O)(=O)N1CCOCC1 2.27%
O=C(O)CC(Cn1cnnn1)c1ccccc1 (configuration not stated) -0.417%
O=C(Cn1cnc2cc([N+](=O)[O-])ccc2c1=O)NC(=O)NCc1ccccc1 1.03%
N/C(=N\c1nc2ccccc2o1)NC(=O)C(Cc1ccccc1)N1C(=O)c2ccccc2C1=O (configuration not stated) -6.5%
CC(=O)c1nn(-c2ccc(C)cc2)cc1C(=O)c1cccc(Br)c1 0.8%
O=C(CSc1nnc(-c2ccc([N+](=O)[O-])cc2)o1)Nc1ccccn1 3.02%
CCc1cccc2c(C=C(C#N)C#N)cn(CC(=O)N3CCCCC3)c12 0.243%
O=c1cnnc(Nc2ccccc2)[nH]1 7.04%
CSc1ncccc1C(=O)N1CCCC(Nc2ccc(F)c(F)c2)C1 (configuration not stated) 0.99%
Cc1cc(C)c(C#N)c(SCS(=O)c2ccc(C(C)(C)C)cc2)n1 (configuration not stated) 3.13%
Cc1ccc(NC(=O)CSc2nnc(CNC(=O)c3ccccc3F)o2)cc1Cl 3.87%
COc1ccc(/C=C2\CCCC3C2=NN(C(=O)c2scnc2C)C3c2ccc(OC)cc2)cc1 (configuration not stated) -11.9%
O=C1c2ccccc2C(=O)N1CC1c2ccccc2CCN1S(=O)(=O)c1ccccc1 (configuration not stated) -1.81%
CN1CC(c2ccccc2)C2(COc3ccccc3C2=O)C12C(=O)Nc1ccccc12 (configuration not stated) -4.6%
CC(C)(C)Cc1c(C2CCCCC2)nc2ccc(Br)cn12 -6.01%
CCn1c(SCC(=O)NC2CC2)nnc1-c1ccncc1 1.37%
COCCCNC(=O)CN1C(=O)CSc2ccc(S(=O)(=O)N3CCOCC3)cc21 -2.33%
Cc1ccc2c(c1)N(CC(=O)NCCCN1CCCCC1)C(=O)c1cccnc1O2 1.06%
CC(=O)c1cc2c(cc1NC(=O)CN1CCCCCC1)OCO2 -5.12%
CC1(C(=O)NCc2ccc3c(c2)OCO3)CCN1CCc1ccccc1 (configuration not stated) 2.41%
O=S(=O)(/C=C/c1ccccc1)NCCc1ccccn1 2.57%
COc1ccc2c(c1OC)C(=O)N(c1ncn[nH]1)C2 5.29%
Cc1cc(=O)oc2c1ccc1ccccc12 0.0995%

GFP/RFP ratio change, active:
O=P(O)(CP(=O)(c1ccccc1)c1ccccc1)c1ccccc1 35.4%
O=C(NNc1c2ccccc2nc2ccccc12)c1cc2ccccc2cc1O 55.7%

Source: PubChem BioAssay AID651647 (Sanford-Burnham Center for Chemical Genomics, 2012)
